Test results published in ChEMBL document CHEMBL1158700, “Phenolic constituents of the rhizomes of the Thai medicinal plant Belamcanda chinensis with proliferative activity for two breast cancer cell lines” (2005).

Columns and labels:
Type in all cases: functional
T47D [1] = assay: Estrogenic activity in human T47D cells assessed as drug level causing stimulation of cell proliferation equivalent to 10 pM estradiol by alamar blue assay
Outline: (§1)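 T47D cells were grown in RPMI-1640 with pyruvate, NEAA, glutamine and 10% FBS, then plated at 1 × 10^4 cells/well in phenol red-free RPMI with 5% DCC-treated FBS. Compounds were added in DMSO (1% DMSO control) and incubated 96 h at 37 °C, 5% CO2, alongside serial estradiol. Alamar Blue was read after 3 h (ex 530/em 590 nm). Values came from linear regression over ≥5 concentrations, quadruplicate.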

MCF7 [2] = assay: Estrogenic activity in human MCF7 cells assessed as drug level causing stimulation of cell proliferation equivalent to 10 pM estradiol by alamar blue assay
Outline: (§2)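 MCF-7 cells were maintained in MEM with 6 ng/mL insulin, pyruvate, NEAA, glutamine and 10% FBS. For the assay, 1 × 10^4 cells/well went into phenol red-free RPMI with 5% DCC-treated FBS. Compounds were given in DMSO (control 1% DMSO) at 10 nM–100 µM for 96 h at 37 °C. Estradiol dilutions served as reference. Read-out: Alamar Blue, 3 h, fluorescence ex 530/em 590 nm. Values came from linear regression, ≥5 concentrations, quadruplicate.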

T47D [3] = assay: Estrogenic activity in human T47D cells assessed as drug level causing stimulation of cell proliferation equivalent to 100 pM estradiol by alamar blue assay; outline: as §1
MCF7 [4] = assay: Estrogenic activity in human MCF7 cells assessed as drug level causing stimulation of cell proliferation equivalent to 100 pM estradiol by alamar blue assay; outline: as §2

| SMILES | Activity (T47D [1]) [µM] | Activity (MCF7 [2]) [µM] | Activity (T47D [3]) [µM] | Activity (MCF7 [4]) [µM] |
| --- | --- | --- | --- | --- |
| O=C(Cc1cc(O)cc(O)c1)c1ccc(O)cc1 [BELAMPHENONE] | 0.09 | 0.8 | 37.1 | 12.8 |
| O=c1c(-c2ccc(O)cc2)coc2cc(O)cc(O)c12 [GENISTEIN] | 0.001 | 0.003 | 0.009 | 0.013 |
| O=C(c1ccc(O)cc1)c1c(O)cc(O)cc1O [IRIFLOPHENONE] | 4.9 | 0.7 |  | 6.8 |
| COc1c(O)cc2occ(-c3ccc(O)c(O)c3)c(=O)c2c1O [IRILIN D] |  | 5.6 |  | 12.7 |
| COc1cc(-c2coc3cc4c(c(OC)c3c2=O)OCO4)cc(OC)c1OC [IRISFLORENTIN] |  | 50.3 |  |  |
| COc1ccc(-c2coc3cc(O[C@@H]4O[C@H](CO)[C@@H](O)[C@H](O)[C@H]4O)c(OC)c(O)c3c2=O)cc1O [IRISTECTORIN A] |  | 26.1 |  |  |
| COc1cc(-c2coc3cc(O[C@@H]4O[C@H](CO)[C@@H](O)[C@H](O)[C@H]4O)c(OC)c(O)c3c2=O)ccc1O [IRISTECTORIN B] |  | 77.3 |  |  |
| Oc1ccc(/C=C/c2cc(O)cc(O)c2)cc1 [RESVERATROL] | 0.03 | 1.6 |  |  |
| COc1c(O[C@@H]2O[C@H](CO)[C@@H](O)[C@H](O)[C@H]2O)cc2occ(-c3ccc(O)cc3)c(=O)c2c1O [TECTORIDIN] | 0.2 | 0.02 |  | 0.08 |
| COc1c(O)cc2occ(-c3ccc(O)cc3)c(=O)c2c1O [TECTORIGENIN] | 0.04 | 0.3 | 0.5 | 1 |
